The source of these data is ChEMBL document CHEMBL1156480, “Insensitivity to Abeta42-lowering nonsteroidal anti-inflammatory drugs and gamma-secretase inhibitors is common among aggressive presenilin-1 mutations” (J Biol Chem, 2007).

SMILES strings stand for the structures.

What all share (type): cell-based
What all share (set-up): scale not given: the % may be the effect or the level left

Test [1] deals with Presenilin-1 (Homo sapiens) (UniProt P49768). The experiment in a line: Reduction of human wild type PS1-induced amyloid beta-40 level in CHO cells overexpressing human APP751 at 100 nM after 24 hrs by liquid phase electrochemiluminescence assay relative to control.
In test [2] the test system is CHO. Kind of test: Reduction of human PS1 delta exon9 mutant-induced amyloid beta-40 level in CHO cells overexpressing human APP751 at 100 nM after 24 hrs by liquid phase electrochemiluminescence assay relative to control. The gist of the method:
(§1)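 APP751 CHO cells stably expressing PS1-ΔExon9, PS1-L166P or PS1-WT, cultured in parallel in serum-containing medium. Treated 24 h with increasing γ-secretase inhibitor concentrations or DMSO. Conditioned-media Abeta40/Abeta42 quantified by LPECL against synthetic peptide standards (16–2000 pg/ml). Duplicates normalized to DMSO. n = 3, one-way ANOVA with Dunnett's test versus PS1-WT.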

In test [3] the test system is Presenilin-1 (Homo sapiens), P49768 [L166P]. The experiment in a line: Reduction of human PS1 L166P mutant-induced amyloid beta-40 level in CHO cells overexpressing human APP751 at 100 nM after 24 hrs by liquid phase electrochemiluminescence assay relative to control. The gist of the method: as §1
Test [4] concerns the target Presenilin-1 (Homo sapiens) (UniProt P49768). The experiment in a line: Reduction of human wild type PS1-induced amyloid beta-40 level in CHO cells overexpressing human APP751 at 250 nM after 24 hrs by liquid phase electrochemiluminescence assay relative to control.
Test [5] deals with CHO. The experiment in a line: Reduction of human PS1 delta exon9 mutant-induced amyloid beta-40 level in CHO cells overexpressing human APP751 at 250 nM after 24 hrs by liquid phase electrochemiluminescence assay relative to control. The gist of the method: as §1
Test [6] concerns Presenilin-1 (Homo sapiens), P49768 [L166P]. Kind of test: Reduction of human PS1 L166P mutant-induced amyloid beta-40 level in CHO cells overexpressing human APP751 at 250 nM after 24 hrs by liquid phase electrochemiluminescence assay relative to control. Put shortly:
as §1

For test [7], the target named is Presenilin-1 (Homo sapiens) (UniProt P49768). The experiment in a line: Reduction of human wild type PS1-induced amyloid beta-40 level in CHO cells overexpressing human APP751 at 500 nM after 24 hrs by liquid phase electrochemiluminescence assay relative to control.
For test [8], the system named is CHO. Kind of test: Reduction of human PS1 delta exon9 mutant-induced amyloid beta-40 level in CHO cells overexpressing human APP751 at 500 nM after 24 hrs by liquid phase electrochemiluminescence assay relative to control. Put shortly:
as §1

Test [9] has as its system Presenilin-1 (Homo sapiens), P49768 [L166P]. Kind of test: Reduction of human PS1 L166P mutant-induced amyloid beta40 level in CHO cells overexpressing human APP751 at 500 nM after 24 hrs by liquid phase electrochemiluminescence assay relative to control. Put shortly:
as §1

The target in test [10] is Presenilin-1 (Homo sapiens) (UniProt P49768). The experiment in a line: Reduction of human wild type PS1-induced amyloid beta-42 level in CHO cells overexpressing human APP751 at 100 nM after 24 hrs by liquid phase electrochemiluminescence assay relative to control.
Test [11] concerns CHO. The experiment in a line: Reduction of human PS1 delta exon9 mutant-induced amyloid beta-42 level in CHO cells overexpressing human APP751 at 100 nM after 24 hrs by liquid phase electrochemiluminescence assay relative to control. Put shortly:
as §1

In test [12] the test system is Presenilin-1 (Homo sapiens), P49768 [L166P]. The experiment in a line: Reduction of human PS1 L166P mutant-induced amyloid beta-42 level in CHO cells overexpressing human APP751 at 100 nM after 24 hrs by liquid phase electrochemiluminescence assay relative to control. The gist of the method: as §1
Test [13] deals with Presenilin-1 (Homo sapiens) (UniProt P49768). The experiment in a line: Reduction of human wild type PS1-induced amyloid beta-42 level in CHO cells overexpressing human APP751 at 250 nM after 24 hrs by liquid phase electrochemiluminescence assay relative to control.
Test [14] concerns CHO. The experiment in a line: Reduction of human PS1 delta exon9 mutant-induced amyloid beta-42 level in CHO cells overexpressing human APP751 at 250 nM after 24 hrs by liquid phase electrochemiluminescence assay relative to control. Put shortly: as §1
In test [15] the test system is Presenilin-1 (Homo sapiens), P49768 [L166P]. The experiment in a line: Reduction of human PS1 L166P mutant-induced amyloid beta-42 level in CHO cells overexpressing human APP751 at 250 nM after 24 hrs by liquid phase electrochemiluminescence assay relative to control. The gist of the method:
as §1

The target of test [16] is Presenilin-1 (Homo sapiens) (UniProt P49768). The experiment in a line: Reduction of human wild type PS1-induced amyloid beta-42 level in CHO cells overexpressing human APP751 at 500 nM after 24 hrs by liquid phase electrochemiluminescence assay relative to control.
Test [17] relates to CHO. Kind of test: Reduction of human PS1 delta exon9 mutant-induced amyloid beta-42 level in CHO cells overexpressing human APP751 at 500 nM after 24 hrs by liquid phase electrochemiluminescence assay relative to control.
Test [18] deals with Presenilin-1 (Homo sapiens), P49768 [L166P]. The experiment in a line: Reduction of human PS1 L166P mutant-induced amyloid beta-42 level in CHO cells overexpressing human APP751 at 500 nM after 24 hrs by liquid phase electrochemiluminescence assay relative to control. Put shortly: as §1
In test [19] the target is Presenilin-1 (Homo sapiens) (UniProt P49768). The experiment in a line: Reduction of wild type human PS1-induced amyloid beta42 level in CHO cells overexpressing human APP751 at 30 uM after 24 hrs by liquid phase electrochemiluminescence assay relative to control.
Test [20] has as its system Presenilin-1 (Homo sapiens), P49768 [S290C]. Kind of test: Reduction of human PS1 S290C mutant-induced amyloid beta-42 level in CHO cells overexpressing human APP751 at 30 uM after 24 hrs by liquid phase electrochemiluminescence assay relative to control.
Test [21] has as its system CHO. The experiment in a line: Reduction of human PS1 delta exon9 mutant-induced amyloid beta-42 level in CHO cells overexpressing human APP751 at 30 uM after 24 hrs by liquid phase electrochemiluminescence assay relative to control.
For test [22], the system named is CHO. The experiment in a line: Reduction of human PS1 delta 291 to 319 deletion mutant-induced amyloid beta-42 level in CHO cells overexpressing human APP751 at 30 uM after 24 hrs by liquid phase electrochemiluminescence assay relative to control.
In test [23] the test system is Presenilin-1 (Homo sapiens), P49768 [M292D]. Kind of test: Reduction of human PS1 M292D mutant-induced amyloid beta-42 level in CHO cells overexpressing human APP751 at 30 uM after 24 hrs by liquid phase electrochemiluminescence assay relative to control.
Test [24] deals with Presenilin-1 (Homo sapiens), P49768 [M292D,M146L]. Kind of test: Reduction of human PS1 M292D/M146L mutant-induced amyloid beta-42 level in CHO cells overexpressing human APP751 at 30 uM after 24 hrs by liquid phase electrochemiluminescence assay relative to control.
Test [25] addresses Presenilin-1 (Homo sapiens) (UniProt P49768). The experiment in a line: Reduction of human wild type human PS1-induced amyloid beta-42 level in CHO cells overexpressing human APP751 at 60 uM after 24 hrs by liquid phase electrochemiluminescence assay relative to control.
Test [26] deals with Presenilin-1 (Homo sapiens), P49768 [S290C]. The experiment in a line: Reduction of human PS1 S290C mutant-induced amyloid beta-42 level in CHO cells overexpressing human APP751 at 60 uM after 24 hrs by liquid phase electrochemiluminescence assay relative to control.
Test [27] concerns CHO. Kind of test: Reduction of human PS1 delta exon9 mutant-induced amyloid beta-42 level in CHO cells overexpressing human APP751 at 60 uM after 24 hrs by liquid phase electrochemiluminescence assay relative to control.
The test system of test [28] is CHO. Kind of test: Reduction of human PS1 delta 291 to 319 deletion mutant-induced amyloid beta-42 level in CHO cells overexpressing human APP751 at 60 uM after 24 hrs by liquid phase electrochemiluminescence assay relative to control.
The test system of test [29] is Presenilin-1 (Homo sapiens), P49768 [S290C,M292D]. The experiment in a line: Reduction of human PS1 S290C/M292D mutant-induced amyloid beta-42 level in CHO cells overexpressing human APP751 at 30 uM after 24 hrs by liquid phase electrochemiluminescence assay relative to control.
Test [30] has as its system Presenilin-1 (Homo sapiens), P49768 [M292D]. Kind of test: Reduction of human PS1 M292D mutant-induced amyloid beta42 level in CHO cells overexpressing human APP751 at 60 uM after 24 hrs by liquid phase electrochemiluminescence assay relative to control.
The subject of test [31] is Presenilin-1 (Homo sapiens), P49768 [M292D,M146L]. Kind of test: Reduction of human PS1 M292D/M146L mutant-induced amyloid beta42 level in CHO cells overexpressing human APP751 at 60 uM after 24 hrs by liquid phase electrochemiluminescence assay relative to control.
The test system of test [32] is Presenilin-1 (Homo sapiens), P49768 [L166P]. Kind of test: Reduction of human PS1 L166P mutant-induced amyloid beta42 level in CHO cells overexpressing human APP751 at 60 uM after 24 hrs by liquid phase electrochemiluminescence assay relative to control.
For test [33], the system named is Presenilin-1 (Homo sapiens), P49768 [P117L]. The experiment in a line: Reduction of human PS1 P117L mutant-induced amyloid beta42 level in CHO cells overexpressing human APP751 at 60 uM after 24 hrs by liquid phase electrochemiluminescence assay relative to control.
For test [34], the system named is Presenilin-1 (Homo sapiens), P49768 [G384A]. The experiment in a line: Reduction of human PS1 G384A mutant-induced amyloid beta42 level in CHO cells overexpressing human APP751 at 60 uM after 24 hrs by liquid phase electrochemiluminescence assay relative to control.
The subject of test [35] is Presenilin-1 (Homo sapiens), P49768 [L166P]. Kind of test: Reduction of human PS1 L166P mutant-induced amyloid beta42 level in CHO cells overexpressing human APP751 at 30 uM after 24 hrs by liquid phase electrochemiluminescence assay relative to control.
Test [36] deals with Presenilin-1 (Homo sapiens), P49768 [P117L]. Kind of test: Reduction of human PS1 P117L mutant-induced amyloid beta42 level in CHO cells overexpressing human APP751 at 30 uM after 24 hrs by liquid phase electrochemiluminescence assay relative to control.
The subject of test [37] is Presenilin-1 (Homo sapiens), P49768 [G384A]. Kind of test: Reduction of human PS1 G384A mutant-induced amyloid beta42 level in CHO cells overexpressing human APP751 at 30 uM after 24 hrs by liquid phase electrochemiluminescence assay relative to control.

Regarding `CC(C)C[C@H](NC(=O)C(Cc1ccccc1)C[C@@H](O)[C@H](Cc1ccccc1)NC(=O)OC(C)(C)C)C(=O)N[C@@H](Cc1ccccc1)C(N)=O` (single isomer, unassigned), the Activity in test [1] came to 8.1%; in test [2], 86.3%; in test [3], 41.5%; in test [4], 2.95%; in test [5], 54%; in test [6], 20.6%. Further, the Activity in test [7] worked out at 1.92%; in test [8], 33.4%; in test [9] it was 13.1%; in test [10] it was 11.3%; in test [11], 98.3%; in test [12] it was 62.3%. The Activity was 3.28% in test [13]; 54.5% in test [14]; 44.1% in test [15]; 2.59% in test [16]; 34.1% in test [17]; 34.2% in [18].

As for `CSc1ccc(/C=C2/C(C)=C(CC(=O)O)c3cc(F)ccc32)cc1`, the Activity came out at 78.2% in test [19]; 83.8% in test [20]; 99.7% in [21]; 88.7% in test [22]; 89.5% in test [23]; 73.2% in test [24]. Also, the Activity in test [25] is 61.6%; in [26], 65.9%; in [27], 99.5%; in [28], 82.7%; in test [29] it was 82.4%; in [30] it was 73.9%. Further, the Activity was 58.5% in test [31]; 99.2% in test [32]; 88.5% in test [33]; 90.3% in test [34]; 99.5% in test [35]; 100% in [36]. In test [37], the Activity came to 95.1%.
